Drug metabolism and IC50 data for two molecules are collected here from ChEMBL document CHEMBL4007430, “Synthesis and Cytostatic and Antiviral Profiling of Thieno-Fused 7-Deazapurine Ribonucleosides” (J Med Chem, 2017).

pIC50: −log10 of the molar value.

Series [1] concerns the target T1, Adenosine kinase (Homo sapiens, UniProt P55263). The experiment in a line: Drug metabolism in human HCT116 cells assessed as ADK-mediated 4-Methylsulfanyl-8-(beta-D-ribofuranosyl)-8H-thieno[3,2:4,5]-pyrrolo[2,3-d]pyrimidine-5-O-monophosphate Sodium Salt formation per 5 x10^5 cells at 10 umol/L after 1 hr by UPLC-MS/MS analysis. To be noted: 10 µM. Type of series: ADME, cell-based.

Series [2] deals with T1, Adenosine kinase. The experiment in a line: Drug level in human HCT116 cells assessed as ADK-mediated compound formation treated with 4-Methylsulfanyl-8-(beta-D-ribofuranosyl)-8H-thieno[3',2':4,5]-pyrrolo[2,3-d]pyrimidine at 10 umol/L after 1 hr by UPLC-MS/MS analysis. Format: ADME, cell-based.
Series [3] concerns the target T1, Adenosine kinase. The series can be described thus: Drug level assessed as human ADK-mediated compound formation treated with 4-Methylsulfanyl-8-(beta-D-ribofuranosyl)-8H-thieno[3',2':4,5]-pyrrolo[2,3-d]pyrimidine at 50 uM after 30 mins by HPLC analysis. The note with it: 0.5 h. Type of series: ADME.
Series [4] deals with T1, Adenosine kinase. The experiment in a line: Drug metabolism in human BJ cells assessed as ADK-mediated 4-Methylsulfanyl-8-(beta-D-ribofuranosyl)-8H-thieno[3,2:4,5]-pyrrolo[2,3-d]pyrimidine-5-O-monophosphate Sodium Salt formation per 5 x10^5 cells at 1 umol/L after 1 hr by UPLC-MS/MS analysis. Format: ADME, cell-based. To be noted: 1 µM.
The subject of series [5] is HCT-116. The series can be described thus: Cytotoxicity against human HCT116 cells assessed as cell growth inhibition after 72 hrs by MTS assay. Format: functional, cell-based. The note with it: HCT-116, 72 h. In a few lines:
(§1)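 Cells were exposed to compound for 3 days, then stained with MTS as a quantitative metabolic read-out. IC50 is the concentration that inhibits cell growth by 50%.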
Background: Formazan colour is commonly taken as a measure of viable cells.

The test system of series [6] is HeLa S3. The experiment in a line: Cytotoxicity against human HeLaS3 cells assessed as reduction in cell viability after 72 hrs by XTT assay. The note with it: HeLa S3, 72 h. Type of series: functional, cell-based. In a few lines:
(§2)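 Cells were incubated with compound for 3 days. Viability was then measured with the XTT tetrazolium assay.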

The test system of series [7] is HCT-116. The experiment in a line: Cytotoxicity against p53 deficient human HCT116 cells assessed as cell growth inhibition after 72 hrs by MTS assay. To be noted: HCT-116, 72 h. Type of series: functional, cell-based. In a few lines:
as §1

Series [8] addresses T1, Adenosine kinase. The series can be described thus: Drug metabolism in human BJ cells assessed as ADK-mediated 4-Methylsulfanyl-8-(beta-D-ribofuranosyl)-8H-thieno[3,2:4,5]-pyrrolo[2,3-d]pyrimidine-5-O-monophosphate Sodium Salt formation per 5 x10^5 cells at 10 umol/L after 3 hrs by UPLC-MS/MS analysis. Format: ADME, cell-based. To be noted: 10 µM.
For series [9], the target named is T1, Adenosine kinase. The series can be described thus: Drug metabolism in human BJ cells assessed as ADK-mediated 4-Methylsulfanyl-8-(beta-D-ribofuranosyl)-8H-thieno[3,2:4,5]-pyrrolo[2,3-d]pyrimidine-5-O-monophosphate Sodium Salt formation per 5 x10^5 cells at 10 umol/L after 1 hr by UPLC-MS/MS analysis. Type of series: ADME, cell-based. To be noted: 10 µM.
Series [10] has as its target T1, Adenosine kinase. The experiment in a line: Drug level in human BJ cells assessed as ADK-mediated compound formation treated with 4-Methylsulfanyl-8-(beta-D-ribofuranosyl)-8H-thieno[3',2':4,5]-pyrrolo[2,3-d]pyrimidine at 10 umol/L after 3 hrs by UPLC-MS/MS analysis. Type of series: ADME, cell-based.
Series [11] addresses T1, Adenosine kinase. The experiment in a line: Drug metabolism in human HCT116 cells assessed as ADK-mediated 4-Methylsulfanyl-8-(beta-D-ribofuranosyl)-8H-thieno[3,2:4,5]-pyrrolo[2,3-d]pyrimidine-5-O-monophosphate Sodium Salt formation per 5 x10^5 cells at 10 umol/L after 3 hrs by UPLC-MS/MS analysis. Format: ADME, cell-based. The note with it: 10 µM.
In series [12] the test system is A549. The series can be described thus: Cytotoxicity against human A549 cells assessed as cell growth inhibition after 72 hrs by MTS assay. Format: functional, cell-based. To be noted: A549, 72 h. In a few lines: as §1
Series [13] addresses T1, Adenosine kinase. The series can be described thus: Drug level in human HCT116 cells assessed as ADK-mediated compound formation treated with 4-Methylsulfanyl-8-(beta-D-ribofuranosyl)-8H-thieno[3',2':4,5]-pyrrolo[2,3-d]pyrimidine at 10 umol/L after 3 hrs by UPLC-MS/MS analysis. Type of series: ADME, cell-based.
For series [14], the system named is CCRF-CEM. The experiment in a line: Cytotoxicity against human CCRF-CEM cells assessed as cell growth inhibition after 72 hrs by MTS assay.
The subject of series [15] is BJ. The experiment in a line: Cytotoxicity against human BJ cells assessed as cell growth inhibition after 72 hrs by MTS assay. Format: cell-based. In a few lines:
as §1

Series [16] in a line: Cytotoxicity against human K562-TAX cells assessed as cell growth inhibition after 72 hrs by MTS assay. Type of series: functional, cell-based. In a few lines:
as §1

Series [17] has as its target T1, Adenosine kinase. The series can be described thus: Drug metabolism in human BJ cells assessed as ADK-mediated 4-Methylsulfanyl-8-(beta-D-ribofuranosyl)-8H-thieno[3,2:4,5]-pyrrolo[2,3-d]pyrimidine-5-O-monophosphate Sodium Salt formation per 5 x10^5 cells at 1 umol/L after 3 hrs by UPLC-MS/MS analysis. Type of series: ADME, cell-based. The note with it: 1 µM.
Series [18] has as its target T1, Adenosine kinase. The experiment in a line: Drug metabolism in human HCT116 cells assessed as ADK-mediated 4-Methylsulfanyl-8-(beta-D-ribofuranosyl)-8H-thieno[3,2:4,5]-pyrrolo[2,3-d]pyrimidine-5-O-monophosphate Sodium Salt formation per 5 x10^5 cells at 1 umol/L after 3 hrs by UPLC-MS/MS analysis. Type of series: ADME, cell-based. The note with it: 1 µM.
Series [19] has as its system K562. The series can be described thus: Cytotoxicity against human K562 cells assessed as cell growth inhibition after 72 hrs by MTS assay. Format: functional, cell-based. The note with it: K562, 72 h. In a few lines: as §1
The target of series [20] is T1, Adenosine kinase. The series can be described thus: Drug level in human HCT116 cells assessed as ADK-mediated compound formation treated with 4-Methylsulfanyl-8-(beta-D-ribofuranosyl)-8H-thieno[3',2':4,5]-pyrrolo[2,3-d]pyrimidine at 1 umol/L after 3 hrs by UPLC-MS/MS analysis. Type of series: ADME, cell-based.
The test system of series [21] is HepG2. The experiment in a line: Cytotoxicity against human HepG2 cells assessed as reduction in cell viability after 72 hrs by XTT assay. The note with it: HepG2, 72 h. Format: functional, cell-based. In a few lines:
as §2

The target in series [22] is T1, Adenosine kinase. The experiment in a line: Drug level in human HCT116 cells assessed as ADK-mediated compound formation treated with 4-Methylsulfanyl-8-(beta-D-ribofuranosyl)-8H-thieno[3',2':4,5]-pyrrolo[2,3-d]pyrimidine at 1 umol/L after 1 hr by UPLC-MS/MS analysis. Type of series: ADME, cell-based.
Series [23] has as its target T1, Adenosine kinase. The experiment in a line: Drug level in human BJ cells assessed as ADK-mediated compound formation treated with 4-Methylsulfanyl-8-(beta-D-ribofuranosyl)-8H-thieno[3',2':4,5]-pyrrolo[2,3-d]pyrimidine at 10 umol/L after 1 hr by UPLC-MS/MS analysis. Type of series: ADME, cell-based.
The test system of series [24] is HL-60. The series can be described thus: Cytotoxicity against human HL60 cells assessed as reduction in cell viability after 72 hrs by XTT assay. Type of series: functional, cell-based. The note with it: HL-60, 72 h. In a few lines: as §2
Series [25] can be described thus: Cytotoxicity against mrp-1/mdr-1 overexpressing human CEM-DNR-bulk cells assessed as cell growth inhibition after 72 hrs by MTS assay. Format: functional, cell-based. In a few lines: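 Cells were exposed to compound for 3 days, then stained with MTS as a quantitative metabolic read-out.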
Series [26] addresses T1, Adenosine kinase. The series can be described thus: Drug level in human BJ cells assessed as ADK-mediated compound formation treated with 4-Methylsulfanyl-8-(beta-D-ribofuranosyl)-8H-thieno[3',2':4,5]-pyrrolo[2,3-d]pyrimidine at 1 umol/L after 3 hrs by UPLC-MS/MS analysis. Type of series: ADME, cell-based.
The subject of series [27] is U2OS. The series can be described thus: Cytotoxicity against human U2OS cells assessed as cell growth inhibition after 72 hrs by MTS assay. Format: functional, cell-based.
Series [28] has as its target T1, Adenosine kinase. The experiment in a line: Drug level in human BJ cells assessed as ADK-mediated compound formation treated with 4-Methylsulfanyl-8-(beta-D-ribofuranosyl)-8H-thieno[3',2':4,5]-pyrrolo[2,3-d]pyrimidine at 1 umol/L after 1 hr by UPLC-MS/MS analysis. Format: ADME, cell-based.
In series [29] the test system is MRC5. The series can be described thus: Cytotoxicity against human MRC5 cells assessed as cell growth inhibition after 72 hrs by MTS assay. Format: cell-based. To be noted: MRC5, 72 h. In a few lines:
as §1

For series [30], the target named is T1, Adenosine kinase. The series can be described thus: Drug metabolism in human HCT116 cells assessed as ADK-mediated 4-Methylsulfanyl-8-(beta-D-ribofuranosyl)-8H-thieno[3,2:4,5]-pyrrolo[2,3-d]pyrimidine-5-O-monophosphate Sodium Salt formation per 5 x10^5 cells at 1 umol/L after 1 hr by UPLC-MS/MS analysis. Type of series: ADME, cell-based. The note with it: 1 µM.

In series [31] the target is T1, Adenosine kinase. The experiment in a line: Drug level assessed as human ADK-mediated compound formation treated with adenosine at 50 uM after 30 mins by HPLC analysis. Type of series: ADME. The note with it: 0.5 h.

T1 sequence (P55263 whole entry): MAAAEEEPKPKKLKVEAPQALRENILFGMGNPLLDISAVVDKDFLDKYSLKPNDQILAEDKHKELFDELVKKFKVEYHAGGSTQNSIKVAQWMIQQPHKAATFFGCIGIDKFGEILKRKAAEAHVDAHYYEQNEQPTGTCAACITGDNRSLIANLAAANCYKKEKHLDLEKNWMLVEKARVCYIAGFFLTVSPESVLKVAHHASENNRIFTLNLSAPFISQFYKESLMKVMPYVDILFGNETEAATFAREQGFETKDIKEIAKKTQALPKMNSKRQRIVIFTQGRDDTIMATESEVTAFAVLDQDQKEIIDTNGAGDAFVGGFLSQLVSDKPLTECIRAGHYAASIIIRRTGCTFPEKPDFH

With `CSc1ncnc2c1c1ccsc1n2[C@@H]1O[C@H](COP(=O)([O-])O)[C@@H](O)[C@H]1O.[Na+]`, the Drug metabolism is 98.5 pmol in series [1]; “Metabolite_Detected” in [2]; “Metabolite_Detected” in series [3]; 13.8 pmol in series [4]; 6862.8 pmol in series [8]; 6694.3 pmol in series [9]. The Drug metabolism entry in series [10] was “Metabolite_Detected”; in series [11], 144.3 pmol; in series [13], “Metabolite_Detected”; in series [17], 4933.3 pmol; in [18], 75.6 pmol; in series [20] it was “Metabolite_Detected”. Moreover, the Drug metabolism entry is given as “Metabolite_Detected” in series [22]; “Metabolite_Detected” in series [23]; “Metabolite_Detected” in series [26]; “Metabolite_Detected” in [28]; 76.2 pmol in series [30]. In addition, the pIC50 in [5] was 6.60; in series [6] it was 5.66; in series [7], 6.59; in series [12], less than 4.30; in series [14], 6.72; in series [15], 6.14. For the same molecule, the negative logarithm of the IC50 (pIC50) in [16] was less than 4.30; in series [19], 5.88; in [21], 6.11; in series [24], 6.11; in series [25] it was less than 4.30; in series [27], 5.59. For the same molecule, in [29], the negative-log IC50 (pIC50) is less than 4.30.

For `Nc1ncnc2c1ncn2[C@@H]1O[C@H](COP(=O)(O)O)[C@@H](O)[C@H]1O` [ADENOSINE PHOSPHATE], in series [31], the Drug metabolism entry was “Metabolite_Detected”.

The pIC50 is −log10 of the IC50, conventionally taken in molar units.
